Data as given in PMC10634246 (ACS Omega, 2023).

Legend:
HUVEC [1] = assay: NO level in HUVEC; type: cell-based, human; details: peptide 100 μM, 4 h, then Ang II 5 μM, 24 h; for NO level: assay kit, n = 3
HUVEC [2] = assay: HUVEC morphology and cell number, inverted microscope; type: cell-based, human; details: peptide 100 μM, 4 h, then Ang II 5 μM, 24 h; 200×
Outline: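 HUVECs were suspended in fresh medium at a final 4 × 10^5 cells/well in 6-well plates and given 100 μM test peptide for 4 h. Medium was discarded, then 5 μM Ang II was added for 24 h. Cells were observed and photographed under an inverted microscope.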

SOD = SOD activity in HUVEC; type: cell-based, human; details: peptide 100 μM, 4 h, then Ang II 5 μM, 24 h; assay kit; n = 3
HUVEC [3] = assay: MDA content in HUVEC; type: cell-based, human; details: 24 h, n = 3
GSH-Px = GSH-Px activity in HUVEC; type: cell-based, human; details: peptide 100 μM, 4 h, then Ang II 5 μM, 24 h; assay kit; n = 3
eNOS = assay: Western blot, eNOS expression in HUVEC; type: cell-based, human; details: peptide 100 μM, 4 h, then Ang II 5 μM, 24 h
Outline: (§1)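 HUVECs at 5 × 10^6 cells/well, pretreated with 100 μM test peptide 4 h, then Ang II 5 μM 24 h. Lysed in ice-cold buffer 30 min, spun 12,000 × g 10 min, protein by BCA. Denatured 95 °C 10 min, 20–40 μg on 10% SDS-PAGE, PVDF transfer. Blocked in 5% BSA 1 h RT, primary antibody 4 °C overnight, secondary 1 h RT. Triplicate, mean ± SD.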

CAT = CAT activity in HUVEC; type: cell-based, human; details: peptide 100 μM, 4 h, then Ang II 5 μM, 24 h; assay kit; n = 3
p-eNOS = assay: Western blot, p-eNOS in HUVEC; type: cell-based, human; details: peptide 100 μM, 4 h, then Ang II 5 μM, 24 h
Outline: as §1

Nrf2 = assay: Western blot, Nrf2 expression in HUVEC; type: cell-based, human; details: peptide 100 μM, 4 h, then Ang II 5 μM, 24 h; for expression of Nrf2 protein: gray scale analysis of bands
Outline: as §1

ET-1 = assay: Western blot, ET-1 expression in HUVEC; type: cell-based, human; details: peptide 100 μM, 4 h, then Ang II 5 μM, 24 h
Outline: as §1

eNOS and ET-1 = details: cited from earlier work
NQO1 = assay: Western blot, NQO1 expression in HUVEC; type: cell-based, human; details: peptide 100 μM, 4 h, then Ang II 5 μM, 24 h; gray scale analysis of bands
Outline: as §1

HO-1 = assay: Western blot, HO-1 expression in HUVEC; type: cell-based, human; details: peptide 100 μM, 4 h, then Ang II 5 μM, 24 h; gray scale analysis of bands
Outline: as §1

HepG2 = details: cited from earlier work
HUVECs = details: Ang II-stimulated HUVECs; cited from earlier work

Substance | NO level (HUVEC [1]) | HUVEC morphology (HUVEC [2]) | number of cells (HUVEC [2]) | SOD activity (SOD) | GSH-Px activity (GSH-Px) | eNOS expression (eNOS) | CAT activity (CAT) | eNOS phosphorylation (p-eNOS) (p-eNOS) | expression of Nrf2 protein (Nrf2) | ET-1 expression (ET-1) | effect on eNOS and ET-1 levels (eNOS and ET-1) | NQO1 expression (NQO1) | HO-1 expression (HO-1) | protection against hyperglycemia-induced HepG2 damage (HepG2) | further results
Angiotensin II [Ang II, reference compound] | obvious inhibition | polygonal or round with the blurred cell boundaries | significantly reduced compared with the Con group | significantly reduced | significantly reduced | obvious inhibition | significantly reduced | obvious inhibition | significantly inhibited | increased |  |  |  |  | increase of MDA content compared to the Con group (HUVEC [3]; Ang II 5 μM, compared to Con group): 200%
IPIPATKT |  |  |  |  |  |  |  |  |  |  | improvement effects |  |  |  | 
IVTNWDDMEK |  |  |  |  |  |  |  |  |  |  | improvement effects |  |  |  | 
KLHDEEVA [KA-8] | increased | did not improve the number and morphology of cells as significantly as PG-8 | did not improve the number and morphology of cells as significantly as PG-8 | significantly reversed the decline | significantly reversed the decline | increased | significantly reversed the decline | increased | reversed the inhibitory effect of Ang II | markedly blocked the Ang II-induced changes |  | increased | increased | revealed the protective effects | 
LSGYGP |  |  |  |  |  |  |  |  |  |  | improvement effects |  |  |  | protection against oxidative stress and endothelial injury (HUVECs): revealed protective effects
PSRILYG [PG-7] | increased |  | significantly reversed | significantly rebounded to the levels in the Con group | significantly rebounded to the levels in the Con group | increased | significantly rebounded to the levels in the Con group | increased | reversed the inhibitory effect of Ang II | markedly blocked the Ang II-induced changes |  | increased | higher than that in the KA-8 group | revealed the protective effects | NO level higher than in the Ang II group (HUVEC [1]; compared to Ang II group): more than 100%; level of intracellular MDA (HUVEC [3]; peptide 100 μM, 4 h, then Ang II 5 μM, assay kit): decreased to that of the Con group; eNOS level higher than in the Ang II group (eNOS; compared to Ang II group): more than 100%; p-eNOS level higher than in the Ang II group (p-eNOS; compared to Ang II group): more than 100%; Nrf2 content higher than in the Con group (Nrf2; compared to Con group): about 50%
